Read-outs that look alike come from different tables or passages of the source.
Tests used:
KOR = KOR (Homo sapiens, UniProt P41145); test: PDSP radioligand binding assay, KOR
[1] = tested on: 44 GPCR and other molecular targets; test: PDSP binding assay panel of 44 GPCR and other molecular targets
Summary of the method: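 The Psychoactive Drug Screening Program ran radioligand binding assays across 44 GPCR and other targets. Test compounds were first screened at a single 10 μM concentration. Those showing significant activity then went to Ki determination.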

[2] = Plasma protein binding, human; format: in vitro ADME; details: for bound to both human and mouse plasma: human and mouse plasma together; for plasma protein binding (% Bound): human
[3] = Plasma protein binding, mouse; format: in vitro ADME
[4] = tested on: Fa2N-4 immortalized human hepatocytes; test: Hepatic toxicity; format: cell-based; details: in words
[5] = mouse, microsomes, 1 h

KOR, sequence (P41145 whole entry): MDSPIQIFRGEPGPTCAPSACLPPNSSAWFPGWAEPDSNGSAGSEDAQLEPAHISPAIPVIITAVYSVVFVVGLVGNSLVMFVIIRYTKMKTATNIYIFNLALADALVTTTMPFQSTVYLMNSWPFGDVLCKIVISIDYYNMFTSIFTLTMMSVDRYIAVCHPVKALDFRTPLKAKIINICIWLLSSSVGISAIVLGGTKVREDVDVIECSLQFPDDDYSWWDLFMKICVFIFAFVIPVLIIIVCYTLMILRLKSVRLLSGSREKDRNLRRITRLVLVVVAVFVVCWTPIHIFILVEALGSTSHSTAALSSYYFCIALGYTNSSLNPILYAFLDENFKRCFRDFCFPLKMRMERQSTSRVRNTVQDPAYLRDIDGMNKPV

Row | PAMPA Pe | PAMPA Pe (pH 7.4) [cm/s] | hepatic microsome stability [5] [% remaining] | SMILES | Ki (KOR) [nM] | affinity across the PDSP assay panel ([1]; in words, concentrations up to 10,000 nM) | bound to both human and mouse plasma [2] | plasma protein binding (% Bound) ([2]; 1µM) | plasma protein binding (% Bound) ([2]; 10µM) | plasma protein binding (% Bound) ([3]; 1µM) | plasma protein binding (% Bound) ([3]; 10µM) | toxicity toward human hepatocytes [4] | Ki ([1]; read-out: Ki values for 11 non-opioid targets, weak binding affinity, PDSP panel) [µM]
1 | – | – | – | O=C(c1ccccn1)N(Cc1cccs1)C1(C(=O)NC2CCCCC2)CCCCC1 [1{1}, N-(1-(Cyclohexylcarbamoyl)cyclohexyl)-N-(thiophen-2-ylmethyl)picolinamide] | 0.6 | affinity only for the opioid receptors | 90–99% | 99.59 | 99.07 | 94.05 | 90.70 | significant toxicity | –
2 | – | – | – | Clc1ccc(CSc2nnc(-c3ccccn3)n2Cc2ccco2)cc1Cl [2{8}] | – | – | 90–99% | 99.75 | 99.80 | 99.80 | 99.64 | – | 1 to 10
3 | 1710–1940 ×10^−6 cm/s | – | – | Cc1ccc(S(=O)(=O)NCc2ccc(C(=O)NCCN(Cc3ccccc3)C(C)C)cc2)cc1 [3{1}, N-(2-(Benzyl(isopropyl)amino)ethyl)-4-((4-methylphenylsulfonamido)methyl)benzamide] | – | – | 90–99% | 99.67 | 99.73 | 98.90 | 98.92 | – | –
4 | 2.7e-05 cm/s | 0.000757 | 7.3 | COc1ccc(N2CCN(CCCNC(=O)Cn3c(=O)c4cccn4c4c(C)ccnc43)CC2)cc1 [4{13}, N-(3-(4-(4-Methoxyphenyl)piperazin-1-yl)propyl)-2-(1-methyl-6-oxopyrido[2,3-e]pyrrolo[1,2-a]pyrazin-5(6H)-yl)acetamide] | – | – | 80–94% | 93.96 | 88.54 | 88.46 | 80.07 | – | –
